# Test results: ChEMBL document CHEMBL4431313, “Inhibition of Plasmodium falciparum Hsp90 Contributes to the Antimalarial Activities of Aminoalcohol-carbazoles” (J Med Chem, 2016)
# Active and inactive are the calls of the source. The calls are words filed in the database; no cut-off is given here.
# Key:
# [1] = biological target: Heat shock protein HSP 90-beta (Homo sapiens) (UniProt P08238); assay: Binding affinity to recombinant human Hsp90 beta expressed in Escherichia coli BL21(DE3) pLysS by microscale thermophoresis assay
# Plasmodium falciparum [2] = assay: (§1) Binding affinity to recombinant Plasmodium falciparum Hsp90 ISG-LGA mutant expressed in Escherichia coli BL21(DE3) pLysS by microscale thermophoresis assay
# Plasmodium falciparum [3] = assay: Antimalarial activity against Plasmodium falciparum NF54 infected in human erythrocytes assessed as [3H]-hypoxanthine incorporation by scintillation counting analysis; type: functional, organism-based
# Outline: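 NF54 parasites grown in human erythrocytes in RPMI 1640 with 0.5% ALBUMAX II, 25 mM Hepes, 25 mM NaHCO3 (pH 7.3), 0.36 mM hypoxanthine and 100 μg/mL neomycin, at 37 °C under 3% O2/4% CO2/93% N2, humidified. IC50 derived in vitro from [3H]hypoxanthine incorporation. Compounds held as 10 mM DMSO stocks at -20 °C.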
# Heat shock protein 90 = Heat shock protein 90 (Plasmodium falciparum, UniProt Q8IC05); assay: Binding affinity to recombinant Plasmodium falciparum Hsp90 expressed in Escherichia coli BL21(DE3) pLysS by microscale thermophoresis assay
# [4] = biological target: T1, HSP90 (Plasmodium falciparum 3D7) (UniProt Q8IL32); assay: Binding affinity to recombinant Plasmodium falciparum Hsp90 expressed in Escherichia coli BL21(DE3) pLysS assessed as thermophoresis shift at 50 uM by microscale thermophoresis assay
# T1 sequence (whole entry): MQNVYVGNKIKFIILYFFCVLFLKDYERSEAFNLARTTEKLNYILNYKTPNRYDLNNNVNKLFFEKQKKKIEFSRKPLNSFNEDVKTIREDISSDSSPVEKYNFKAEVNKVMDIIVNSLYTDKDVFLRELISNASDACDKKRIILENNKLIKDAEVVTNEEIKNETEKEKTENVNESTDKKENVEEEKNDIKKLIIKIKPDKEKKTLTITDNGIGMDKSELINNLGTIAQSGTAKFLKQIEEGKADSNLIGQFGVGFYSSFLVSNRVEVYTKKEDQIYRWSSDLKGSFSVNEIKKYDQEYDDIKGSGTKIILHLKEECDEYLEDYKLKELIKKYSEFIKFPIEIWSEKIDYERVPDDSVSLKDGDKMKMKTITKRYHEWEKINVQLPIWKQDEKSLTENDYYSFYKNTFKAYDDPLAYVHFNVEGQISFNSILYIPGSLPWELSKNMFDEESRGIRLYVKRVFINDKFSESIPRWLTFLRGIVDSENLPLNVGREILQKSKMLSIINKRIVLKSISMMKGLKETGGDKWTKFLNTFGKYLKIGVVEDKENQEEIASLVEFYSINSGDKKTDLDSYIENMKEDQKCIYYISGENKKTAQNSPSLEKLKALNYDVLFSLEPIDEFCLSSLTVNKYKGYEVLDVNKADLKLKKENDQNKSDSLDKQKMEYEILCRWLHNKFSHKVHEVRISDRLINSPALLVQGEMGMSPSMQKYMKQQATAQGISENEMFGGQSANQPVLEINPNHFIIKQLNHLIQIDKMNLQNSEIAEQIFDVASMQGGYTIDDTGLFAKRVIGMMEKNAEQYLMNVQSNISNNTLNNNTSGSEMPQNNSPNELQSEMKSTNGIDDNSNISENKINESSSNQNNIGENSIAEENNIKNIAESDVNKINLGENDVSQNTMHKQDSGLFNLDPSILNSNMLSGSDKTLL
# Outline: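 Microscale thermophoresis with fluorescently labeled PfHsp90: ligand-induced change in the protein's movement along a temperature gradient. Each compound tested at a fixed 50 μM. Compounds were held as 10 mM stocks in 100% DMSO at -20 °C.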
# L6 = assay: Cytotoxicity against rat L6 cells after 72 hrs by alamar blue assay; type: cell-based; details: L6, 72 h
# [5] = as §1
# Plasmodium falciparum [6] = assay: Antimalarial activity against Plasmodium falciparum K1 infected in human erythrocytes after 72 hrs by DAPI staining-based confocal imaging system; type: functional, organism-based; details: K1, 72 h
# Plasmodium falciparum [7] = assay: Antimalarial activity against Plasmodium falciparum 3D7 infected in human erythrocytes after 72 hrs by DAPI staining-based confocal imaging system; type: functional, organism-based; details: 3D7, 72 h
# Sequence of Heat shock protein 90 (Q8IC05 1-745): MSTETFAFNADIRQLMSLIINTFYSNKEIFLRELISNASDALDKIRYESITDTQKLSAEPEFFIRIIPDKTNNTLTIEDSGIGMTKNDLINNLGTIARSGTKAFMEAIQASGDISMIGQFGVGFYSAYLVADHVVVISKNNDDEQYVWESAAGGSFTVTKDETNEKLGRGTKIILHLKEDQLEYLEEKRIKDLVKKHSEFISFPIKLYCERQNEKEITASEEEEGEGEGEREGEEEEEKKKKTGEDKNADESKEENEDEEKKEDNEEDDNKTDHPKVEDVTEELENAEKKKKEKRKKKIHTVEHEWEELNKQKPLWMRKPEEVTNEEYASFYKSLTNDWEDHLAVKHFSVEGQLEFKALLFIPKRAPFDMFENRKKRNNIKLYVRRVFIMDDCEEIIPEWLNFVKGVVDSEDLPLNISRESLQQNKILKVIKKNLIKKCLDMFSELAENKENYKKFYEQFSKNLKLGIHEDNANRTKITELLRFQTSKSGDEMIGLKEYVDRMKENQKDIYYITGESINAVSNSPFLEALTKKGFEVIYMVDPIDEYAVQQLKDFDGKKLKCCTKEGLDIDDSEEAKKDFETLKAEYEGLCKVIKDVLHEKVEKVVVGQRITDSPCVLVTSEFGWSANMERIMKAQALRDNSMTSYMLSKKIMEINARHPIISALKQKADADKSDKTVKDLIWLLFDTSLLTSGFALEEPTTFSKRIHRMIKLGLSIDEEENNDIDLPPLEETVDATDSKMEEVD
# Sequence of Heat shock protein HSP 90-beta (Homo sapiens) (P08238 whole entry): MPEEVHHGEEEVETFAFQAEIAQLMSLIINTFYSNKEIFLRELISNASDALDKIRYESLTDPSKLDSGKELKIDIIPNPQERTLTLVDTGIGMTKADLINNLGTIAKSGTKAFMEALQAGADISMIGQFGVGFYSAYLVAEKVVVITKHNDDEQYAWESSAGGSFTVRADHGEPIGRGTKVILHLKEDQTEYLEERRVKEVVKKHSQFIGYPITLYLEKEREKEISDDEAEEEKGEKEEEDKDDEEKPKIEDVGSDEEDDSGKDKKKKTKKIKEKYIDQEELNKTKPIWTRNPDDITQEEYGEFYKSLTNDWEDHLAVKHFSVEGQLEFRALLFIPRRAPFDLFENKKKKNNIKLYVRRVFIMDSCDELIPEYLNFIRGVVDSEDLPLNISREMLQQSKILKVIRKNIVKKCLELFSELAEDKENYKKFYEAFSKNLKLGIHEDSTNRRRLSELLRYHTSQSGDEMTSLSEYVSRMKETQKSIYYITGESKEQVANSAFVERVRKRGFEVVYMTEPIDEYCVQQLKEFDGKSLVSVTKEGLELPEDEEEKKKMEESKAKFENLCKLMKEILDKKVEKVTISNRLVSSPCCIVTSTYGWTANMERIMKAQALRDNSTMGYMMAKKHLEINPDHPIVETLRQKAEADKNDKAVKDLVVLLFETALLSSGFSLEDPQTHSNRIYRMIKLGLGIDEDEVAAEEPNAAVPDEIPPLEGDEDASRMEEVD
SMILES,Activity [1],Activity (Plasmodium falciparum [2]),IC50 (Plasmodium falciparum [3]) [µM],Kd (Heat shock protein 90) [µM],Activity [4] [U],IC50 (L6) [µM],Kd [5] [µM],IC50 (Plasmodium falciparum [6]) [µM],IC50 (Plasmodium falciparum [7]) [µM]
OC(CN1CCN(Cc2ccccc2)CC1)Cn1c2ccc(Cl)cc2c2cc(Cl)ccc21 (centres undefined),inactive,inactive,0.082,28.1,6.41,3.6,–,–,–
OC(CNC1CCCCC1)Cn1c2ccccc2c2ccccc21 (centres undefined),–,–,0.162,–,1.49,3.67,–,–,–
OC(CN1CCN(Cc2ccccc2)CC1)Cn1c2ccc(Br)cc2c2cc(Br)ccc21 (centres undefined),–,–,0.095,–,6.64,3.67,–,–,–
O=C(c1ccccc1)N1CCN(CC(O)Cn2c3ccc(Cl)cc3c3cc(Cl)ccc32)CC1 (centres undefined),–,–,1.13,25.6,6.71,9.72,–,–,–
CC(C)(CO)NCC(O)Cn1c2ccccc2c2ccccc21 (centres undefined),–,–,10.1,–,0.49,6.22,–,–,–
OC(CN1CCN(Cc2ccccc2)CC1)Cn1c2ccccc2c2ccccc21 (centres undefined),–,–,0.994,–,6.68,10.8,–,–,–
CC(C)NCC(O)Cn1c2ccccc2c2ccccc21 (centres undefined),–,–,1.44,–,2.71,26.5,–,–,–
CCC(C)NCC(O)Cn1c2ccc(Cl)cc2c2cc(Cl)ccc21 (centres undefined),–,–,1.56,–,3.85,0.975,–,–,–
O=C(c1ccccc1)N1CCN(CC(O)Cn2c3ccc(Br)cc3c3cc(Br)ccc32)CC1 (centres undefined),–,–,2.34,–,6.95,10.2,–,–,–
CC(C)(C)NCC(O)Cn1c2ccccc2c2ccccc21 (centres undefined),–,–,2.08,–,0.725,7.21,–,–,–
CC1CCCC(C)N1CC(O)Cn1c2ccccc2c2ccccc21 (centres undefined),–,–,4.97,–,0.6,37.7,–,–,–
OC(CN1CCOCC1)Cn1c2ccc(Cl)cc2c2cc(Cl)ccc21 (centres undefined),–,–,1.23,–,8.19,9.72,–,–,–
COC1=C2C[C@@H](C)C[C@H](OC)[C@H](O)[C@@H](C)/C=C(\C)[C@H](OC(N)=O)[C@@H](OC)/C=C\C=C(/C)C(=O)NC(=CC1=O)C2=O [GELDANAMYCIN],–,–,–,–,–,–,0.51,–,–
CCC(CC)NCC(O)Cn1c2ccccc2c2ccccc21 (centres undefined),–,–,12.7,–,0.24,7.38,–,–,–
O=C(c1ccccc1)N1CCN(CC(O)Cn2c3ccccc3c3ccccc32)CC1 (centres undefined),–,–,14.9,–,3.33,25.2,–,–,–
CC(C)NCC(O)Cn1c2ccc(Cl)cc2c2cc(Cl)ccc21 (centres undefined),–,–,0.07 to 0.082,–,8.38,2.61,–,0.48 to 1.8,0.48 to 1.8
OC(CN1CCOCC1)Cn1c2ccc(Br)cc2c2cc(Br)ccc21 (centres undefined),–,–,2.08,–,6.87,11.6,–,–,–
OC(CN1CCCCCC1)Cn1c2ccccc2c2ccccc21 (centres undefined),–,–,7.79,–,1.11,6.85,–,–,–
OC(CNC1CCCCC1)Cn1c2ccc(Cl)cc2c2cc(Cl)ccc21 (centres undefined),–,–,0.086,–,5.88,3.34,–,–,–
CN(C)CC(O)Cn1c2ccc(Br)cc2c2cc(Br)ccc21 (centres undefined),–,–,1.67,–,0.41,3.66,–,–,–
